The values that follow come from ChEMBL document CHEMBL3232963, “Discovery of a potent and selective α3β4 nicotinic acetylcholine receptor antagonist from an α-conotoxin synthetic combinatorial library” (J Med Chem, 2014).

What all share (format): cell-based
In test [1] the target is Neuronal acetylcholine receptor; alpha4/beta2 (Rattus norvegicus, UniProt P09483+P12390). In words: Antagonist activity at rat alpha4beta2 nAChR expressed in HEK293 cells assessed as inhibition of epibatadine-induced effect after 30 mins by fluorescent membrane potential assay. The gist of the method: (§1)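 Stably transfected HEK293 lines (KXα3β4R2, KXα3β2R2, KXα4β2R2; rat subunits) grown in DMEM/10% FBS with G-418, plated 24 h before assay. Cells washed with HBSS, peptide added, then membrane potential blue dye, 30 min at 37 °C. Fluorescence (ex 565/em 530 nm) read up to 60 s after epibatidine to 0.1 μM. IC50 from maximal responses across concentrations; n = 4.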
Sequence of Neuronal acetylcholine receptor; alpha4/beta2 (P09483 whole entry): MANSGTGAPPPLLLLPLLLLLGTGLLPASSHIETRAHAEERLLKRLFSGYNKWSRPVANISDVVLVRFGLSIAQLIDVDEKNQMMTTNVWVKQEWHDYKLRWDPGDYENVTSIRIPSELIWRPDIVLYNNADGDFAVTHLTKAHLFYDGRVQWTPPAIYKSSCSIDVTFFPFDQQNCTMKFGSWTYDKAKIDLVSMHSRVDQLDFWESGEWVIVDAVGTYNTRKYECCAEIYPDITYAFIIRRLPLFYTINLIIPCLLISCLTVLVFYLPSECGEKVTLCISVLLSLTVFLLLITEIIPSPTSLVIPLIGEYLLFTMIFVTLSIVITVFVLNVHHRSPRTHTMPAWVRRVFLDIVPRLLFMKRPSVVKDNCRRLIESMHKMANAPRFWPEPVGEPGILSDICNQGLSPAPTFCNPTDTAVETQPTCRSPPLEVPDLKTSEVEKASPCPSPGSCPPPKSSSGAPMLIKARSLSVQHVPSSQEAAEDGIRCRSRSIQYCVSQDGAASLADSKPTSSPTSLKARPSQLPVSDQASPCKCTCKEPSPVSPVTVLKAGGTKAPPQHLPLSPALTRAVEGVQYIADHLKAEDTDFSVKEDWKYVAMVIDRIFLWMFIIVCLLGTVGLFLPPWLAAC
Sequence of Neuronal acetylcholine receptor; alpha4/beta2 (P12390 whole entry): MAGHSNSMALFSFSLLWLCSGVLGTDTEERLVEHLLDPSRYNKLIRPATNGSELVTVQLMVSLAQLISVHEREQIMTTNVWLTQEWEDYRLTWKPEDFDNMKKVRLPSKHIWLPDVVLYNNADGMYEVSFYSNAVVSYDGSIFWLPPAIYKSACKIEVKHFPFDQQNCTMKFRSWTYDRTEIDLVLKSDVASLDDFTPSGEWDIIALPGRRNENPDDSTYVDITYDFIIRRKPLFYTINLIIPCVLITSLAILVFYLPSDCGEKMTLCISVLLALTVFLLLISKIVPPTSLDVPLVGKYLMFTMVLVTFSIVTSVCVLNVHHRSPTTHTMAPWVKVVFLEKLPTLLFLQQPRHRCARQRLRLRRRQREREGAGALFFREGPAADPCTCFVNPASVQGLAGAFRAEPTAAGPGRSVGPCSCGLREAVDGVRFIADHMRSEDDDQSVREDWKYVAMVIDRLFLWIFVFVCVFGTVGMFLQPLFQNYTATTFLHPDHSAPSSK

For test [2], the target named is Neuronal acetylcholine receptor; alpha3/beta4 (Rattus norvegicus, UniProt P04757+P12392). In words: Antagonist activity at rat alpha3beta4 nAChR expressed in HEK293 cells assessed as inhibition of epibatadine-induced effect after 30 mins by fluorescent membrane potential assay. The gist of the method: as §1
Sequence of Neuronal acetylcholine receptor; alpha3/beta4 (P04757 whole entry): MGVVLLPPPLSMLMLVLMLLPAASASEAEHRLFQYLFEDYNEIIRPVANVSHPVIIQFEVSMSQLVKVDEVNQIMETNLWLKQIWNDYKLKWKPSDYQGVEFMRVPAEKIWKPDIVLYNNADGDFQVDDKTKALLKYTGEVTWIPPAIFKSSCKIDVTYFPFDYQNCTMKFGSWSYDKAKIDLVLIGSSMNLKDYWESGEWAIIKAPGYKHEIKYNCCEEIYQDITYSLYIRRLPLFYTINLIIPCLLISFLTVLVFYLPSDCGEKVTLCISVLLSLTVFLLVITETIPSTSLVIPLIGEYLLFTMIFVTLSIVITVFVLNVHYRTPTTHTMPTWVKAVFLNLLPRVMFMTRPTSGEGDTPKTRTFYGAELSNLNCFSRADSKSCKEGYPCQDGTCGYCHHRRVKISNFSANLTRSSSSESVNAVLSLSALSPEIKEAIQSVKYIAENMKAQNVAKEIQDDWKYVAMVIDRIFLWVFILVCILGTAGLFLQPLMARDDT
Sequence of Neuronal acetylcholine receptor; alpha3/beta4 (P12392 whole entry): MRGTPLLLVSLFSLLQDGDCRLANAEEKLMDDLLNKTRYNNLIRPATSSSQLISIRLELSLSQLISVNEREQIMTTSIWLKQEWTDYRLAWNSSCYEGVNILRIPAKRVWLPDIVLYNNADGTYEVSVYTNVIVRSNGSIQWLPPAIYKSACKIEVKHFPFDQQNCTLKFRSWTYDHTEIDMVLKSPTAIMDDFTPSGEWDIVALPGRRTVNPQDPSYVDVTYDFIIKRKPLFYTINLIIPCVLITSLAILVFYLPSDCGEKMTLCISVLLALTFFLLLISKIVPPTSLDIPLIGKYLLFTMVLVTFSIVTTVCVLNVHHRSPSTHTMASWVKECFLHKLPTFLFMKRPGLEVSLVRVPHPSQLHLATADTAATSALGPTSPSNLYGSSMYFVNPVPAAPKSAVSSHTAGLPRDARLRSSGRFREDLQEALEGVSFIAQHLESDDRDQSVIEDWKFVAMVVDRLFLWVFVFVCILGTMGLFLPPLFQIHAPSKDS
Test [3] has as its target Neuronal acetylcholine receptor; alpha3/beta4 (Rattus norvegicus) (UniProt P04757+P12392). In words: Antagonist activity at rat alpha3beta4 nAChR expressed in HEK293 cells assessed as inhibition of epibatadine-induced effect at 10 uM after 30 mins by fluorescent membrane potential assay relative to mecamylamine. In short, it runs like this:
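Rat α3β4 nAChR stably expressed in HEK293 cells; crude, SPE-desalted individual peptides tested at 10 μM in HBSS with membrane potential blue dye, 30 min at 37 °C. Fluorescence change read after epibatidine (0.1 μM). Percent inhibition set against 10 μM mecamylamine taken as 100%.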

The target of test [4] is Neuronal acetylcholine receptor; alpha3/beta2 (Rattus norvegicus, UniProt P04757+P12390). In words: Antagonist activity at rat alpha3beta2 nAChR expressed in HEK293 cells assessed as inhibition of epibatadine-induced effect after 30 mins by fluorescent membrane potential assay. The gist of the method: as §1
Sequence of Neuronal acetylcholine receptor; alpha3/beta2 (P04757 whole entry): as the sequence (P04757 whole entry) above
Sequence of Neuronal acetylcholine receptor; alpha3/beta2 (P12390 whole entry): as the sequence (P12390 whole entry) above

Numbered stars: 1 amine (or outer) side, 2 acyl side, 3 side chain; on linkers, the order of the positions; unused ones are H or OH. Bridge positions count the residues as written; N and C are the ends. Square brackets hold non-standard residues; d marks the D form. Peptide text beside a SMILES is read from it. X1 = O=C([C@H](CC1C=Nc2ccccc21)N[*:1])[*:2]; Nle = CCCC[C@H](N)C(=O)O; Nva = CCC[C@H](N)C(=O)O; Abu = CC[C@H](N)C(=O)O A value given as a limit tells only on which side of the number the result lay.

One may read the IC50 as the point on the concentration scale where inhibition reaches its midpoint. Usually inhibition stands for the relative decrease from the control value, in per cent. Take `CCCC[C@@H]1NC(=O)[C@H](CC)NC(=O)[C@H]([C@H](C)CC)NC(=O)[C@@H]2CSSC[C@H](NC(=O)CN)C(=O)N[C@@H](CSSC[C@@H](C(=O)O)NC(=O)[C@H](Cc3ccc(O)cc3)NC1=O)C(=O)N[C@@H](CO)C(=O)N[C@@H](Cc1cnc[nH]1)C(=O)N1CCC[C@H]1C(=O)N[C@@H](CC)C(=O)N2`: the values for the half-maximal inhibitory concentration (IC50) in test [1], in test [2] and in test [4] were > 10 µM, 0.463 µM and > 10 µM, respectively. In test [3], the inhibition is 110%.

`CCCC[C@@H]1NC(=O)[C@H](CC)NC(=O)[C@H](Cc2ccccc2)NC(=O)[C@@H]2CSSC[C@H](NC(=O)CN)C(=O)N[C@@H](CSSC[C@@H](C(=O)O)NC(=O)[C@H](Cc3ccc(O)cc3)NC1=O)C(=O)N[C@@H](CO)C(=O)N[C@@H](Cc1cnc[nH]1)C(=O)N1CCC[C@H]1C(=O)N1CCC[C@H]1C(=O)N2` (H-GCCSHPPCF[Abu][Nle]YC-OH; disulfide 2-8, 3-13): the half-maximal inhibitory concentration (IC50) in test [1] was > 10 µM; in test [2] it was 0.469 µM; in test [4] it was > 10 µM. In addition, the inhibition in test [3] was found to be 106%.

For `CCCC[C@@H]1NC(=O)[C@H](CC)NC(=O)[C@H](Cc2ccccc2)NC(=O)[C@@H]2CSSC[C@H](NC(=O)CN)C(=O)N[C@@H](CSSC[C@@H](C(=O)O)NC(=O)[C@H](Cc3ccc(O)cc3)NC1=O)C(=O)N[C@@H](CO)C(=O)N[C@@H](CCCC)C(=O)N1CCC[C@H]1C(=O)N1CCC[C@H]1C(=O)N2` (H-GCCS[Nle]PPCF[Abu][Nle]YC-OH; disulfide 2-8, 3-13), the IC50 in test [1] was > 10 µM; in test [2], 0.397 µM; in test [4], > 10 µM. Besides, the inhibition in test [3] turned out to be 107%.

On to `CCCC[C@@H]1NC(=O)[C@H](CC)NC(=O)[C@H](Cc2ccccc2)NC(=O)[C@@H]2CSSC[C@H](NC(=O)CN)C(=O)N[C@@H](CSSC[C@@H](C(=O)O)NC(=O)[C@H](Cc3ccc(O)cc3)NC1=O)C(=O)N[C@@H](CO)C(=O)N[C@@H](CCCC)C(=O)N1CCC[C@H]1C(=O)N[C@@H](CC)C(=O)N2` (H-GCCS[Nle]P[Abu]CF[Abu][Nle]YC-OH; disulfide 2-8, 3-13), for which the IC50 in test [1] is > 10 µM; in test [2], 0.31 µM; in test [4], > 10 µM. Besides, the inhibition in test [3] is 106%.

As to `CCC[C@@H]1NC(=O)[C@H](CC)NC(=O)[C@H]([C@H](C)CC)NC(=O)[C@@H]2CSSC[C@H](NC(=O)CN)C(=O)N[C@@H](CSSC[C@@H](C(=O)O)NC(=O)[C@H](Cc3ccc(O)cc3)NC1=O)C(=O)N[C@@H](CO)C(=O)N[C@@H](Cc1cnc[nH]1)C(=O)N1CCC[C@H]1C(=O)N[C@@H](CC)C(=O)N2`, the results for the concentration for half-maximal inhibition (IC50) in test [1], in test [2] and in test [4] were > 10 µM, 1.93 µM and > 10 µM, respectively. Moreover, in test [3], the inhibition turned out to be 84.5%.

Regarding `CCCC[C@@H]1NC(=O)[C@H](Cc2c[nH]c3ccccc23)NC(=O)[C@H](Cc2ccccc2)NC(=O)[C@@H]2CSSC[C@H](NC(=O)CN)C(=O)N[C@@H](CSSC[C@@H](C(=O)O)NC(=O)[C@H](Cc3ccc(O)cc3)NC1=O)C(=O)N[C@@H](CO)C(=O)N[C@@H](Cc1cnc[nH]1)C(=O)N1CCC[C@H]1C(=O)N[C@@H](CC)C(=O)N2` (H-GCCSHP[Abu]CFW[Nle]YC-OH; disulfide 2-8, 3-13), the 50% inhibitory concentration (IC50) in test [1] is > 10 µM; in test [2], 1.73 µM; in test [4] it was > 10 µM. In addition, in test [3], the inhibition amounted to 101%.

`CCCC[C@@H]1NC(=O)[C@H](Cc2c[nH]c3ccccc23)NC(=O)[C@H](Cc2ccccc2)NC(=O)[C@@H]2CSSC[C@H](NC(=O)CN)C(=O)N[C@@H](CSSC[C@@H](C(=O)O)NC(=O)[C@H](Cc3ccc(O)cc3)NC1=O)C(=O)N[C@@H](CO)C(=O)N[C@@H](CCCC)C(=O)N1CCC[C@H]1C(=O)N1CCC[C@H]1C(=O)N2` (H-GCCS[Nle]PPCFW[Nle]YC-OH; disulfide 2-8, 3-13): in test [3], the inhibition is 60.2%.

For `CCCC[C@@H]1NC(=O)[C@H](CC)NC(=O)[C@H](Cc2ccccc2)NC(=O)[C@@H]2CSSC[C@H](NC(=O)CN)C(=O)N[C@@H](CSSC[C@@H](C(=O)O)NC(=O)[C@@H]3CCCN3C1=O)C(=O)N[C@@H](CO)C(=O)N[C@@H](Cc1cnc[nH]1)C(=O)N1CCC[C@H]1C(=O)N1CCC[C@H]1C(=O)N2` (H-GCCSHPPCF[Abu][Nle]PC-OH; disulfide 2-8, 3-13), the inhibition in test [3] worked out at 29.1%.

For the compound `CCCC[C@@H]1NC(=O)[C@H](CO)NC(=O)[C@@H]2CSSC[C@@H](C(=O)O)NC(=O)[C@H](Cc3ccc(O)cc3)NC(=O)[C@H](CCC)NC(=O)[C@H](Cc3c[nH]c4ccccc34)NC(=O)[C@H](Cc3ccccc3)NC(=O)[C@H](CSSC[C@H](NC(=O)CN)C(=O)N2)NC(=O)[C@H](CC)NC(=O)[C@@H]2CCCN2C1=O` (H-GCCS[Nle]P[Abu]CFW[Nva]YC-OH; disulfide 2-8, 3-13), the inhibition in test [3] was determined as 67.9%.

Take `CCCC[C@@H]1NC(=O)[C@H](CO)NC(=O)[C@@H]2CSSC[C@@H](C(=O)O)NC(=O)[C@@H]3CCCN3C(=O)[C@H](CCC)NC(=O)[C@H](Cc3c[nH]c4ccccc34)NC(=O)[C@H]([C@H](C)CC)NC(=O)[C@H](CSSC[C@H](NC(=O)CN)C(=O)N2)NC(=O)[C@@H]2CCCN2C(=O)[C@@H]2CCCN2C1=O`: the inhibition in test [3] was 38.9%.

For the compound `CCC[C@@H]1NC(=O)[C@H](CC)NC(=O)[C@H]([C@H](C)CC)NC(=O)[C@@H]2CSSC[C@H](NC(=O)CN)C(=O)N[C@@H](CSSC[C@@H](C(=O)O)NC(=O)[C@H](Cc3ccc(O)cc3)NC1=O)C(=O)N[C@@H](CO)C(=O)N[C@@H](Cc1cnc[nH]1)C(=O)N1CCC[C@H]1C(=O)N1CCC[C@H]1C(=O)N2`, the inhibition in test [3] was 62.3%.

In the case of `CCCC[C@@H]1NC(=O)[C@H](CO)NC(=O)[C@@H]2CSSC[C@@H](C(=O)O)NC(=O)[C@@H]3CCCN3C(=O)[C@H](CCC)NC(=O)[C@H](CC)NC(=O)[C@H]([C@H](C)CC)NC(=O)[C@H](CSSC[C@H](NC(=O)CN)C(=O)N2)NC(=O)[C@H](CC)NC(=O)[C@@H]2CCCN2C1=O`, the inhibition in test [3] came to 19.2%.

For the compound `CCCC[C@@H]1NC(=O)[C@H](Cc2c[nH]c3ccccc23)NC(=O)[C@H]([C@H](C)CC)NC(=O)[C@@H]2CSSC[C@H](NC(=O)CN)C(=O)N[C@@H](CSSC[C@@H](C(=O)O)NC(=O)[C@H](Cc3ccc(O)cc3)NC1=O)C(=O)N[C@@H](CO)C(=O)N[C@@H](Cc1cnc[nH]1)C(=O)N1CCC[C@H]1C(=O)N1CCC[C@H]1C(=O)N2`, the inhibition in test [3] was found to be 43.9%.

For the compound `CCCC[C@@H]1NC(=O)[C@H](Cc2c[nH]c3ccccc23)NC(=O)[C@H](Cc2ccccc2)NC(=O)[C@@H]2CSSC[C@H](NC(=O)CN)C(=O)N[C@@H](CSSC[C@@H](C(=O)O)NC(=O)[C@H](Cc3ccc(O)cc3)NC1=O)C(=O)N[C@@H](CO)C(=O)N[C@@H](Cc1cnc[nH]1)C(=O)N1CCC[C@H]1C(=O)N1CCC[C@H]1C(=O)N2` (H-GCCSHPPCFW[Nle]YC-OH; disulfide 2-8, 3-13), in test [3], the inhibition worked out at 44%.

In the case of `CCCC[C@@H]1NC(=O)[C@H](CC2C=Nc3ccccc32)NC(=O)[C@H](Cc2ccccc2)NC(=O)[C@@H]2CSSC[C@H](NC(=O)CN)C(=O)N[C@@H](CSSC[C@@H](C(=O)O)NC(=O)[C@@H]3CCCN3C1=O)C(=O)N[C@@H](CO)C(=O)N[C@@H](CCCC)C(=O)N1CCC[C@H]1C(=O)N[C@@H](CC)C(=O)N2` (some centres undefined) (H-GCCS[Nle]P[Abu]CF[X1][Nle]PC-OH; disulfide 2-8, 3-13), the inhibition in test [3] stood at 22.1%.

Take `CCCC[C@@H]1NC(=O)[C@H](CC)NC(=O)[C@H](Cc2ccccc2)NC(=O)[C@@H]2CSSC[C@H](NC(=O)CN)C(=O)N[C@@H](CSSC[C@@H](C(=O)O)NC(=O)[C@H](Cc3ccc(O)cc3)NC1=O)C(=O)N[C@@H](CO)C(=O)N[C@@H](Cc1cnc[nH]1)C(=O)N1CCC[C@H]1C(=O)N[C@@H](CC)C(=O)N2` (H-GCCSHP[Abu]CF[Abu][Nle]YC-OH; disulfide 2-8, 3-13): the IC50 was > 10 µM in test [1], 0.307 µM in test [2] and > 10 µM in test [4]. Besides, the inhibition in test [3] worked out at 110%.

Take `CCC[C@@H]1NC(=O)[C@H](Cc2c[nH]c3ccccc23)NC(=O)[C@H](Cc2ccccc2)NC(=O)[C@@H]2CSSC[C@H](NC(=O)CN)C(=O)N[C@@H](CSSC[C@@H](C(=O)O)NC(=O)[C@H](Cc3ccc(O)cc3)NC1=O)C(=O)N[C@@H](CO)C(=O)N[C@@H](Cc1cnc[nH]1)C(=O)N1CCC[C@H]1C(=O)N1CCC[C@H]1C(=O)N2` (H-GCCSHPPCFW[Nva]YC-OH; disulfide 2-8, 3-13): the inhibition in test [3] turned out to be 47.8%.

On to `CCCC[C@@H]1NC(=O)[C@H](CC)NC(=O)[C@H]([C@H](C)CC)NC(=O)[C@@H]2CSSC[C@H](NC(=O)CN)C(=O)N[C@@H](CSSC[C@@H](C(=O)O)NC(=O)[C@H](Cc3ccc(O)cc3)NC1=O)C(=O)N[C@@H](CO)C(=O)N[C@@H](Cc1cnc[nH]1)C(=O)N1CCC[C@H]1C(=O)N1CCC[C@H]1C(=O)N2`, for which the inhibition in test [3] turned out to be 67.2%.
